One compound from ChEMBL document CHEMBL3351741, “Fused heterocycles bearing bridgehead nitrogen as potent HIV-1 NNRTIs. Part 2: discovery of novel [1,2,4]Triazolo[1,5-a]pyrimidines using a structure-guided core-refining approach” (Eur J Med Chem, 2014) can be followed below.

Molecules are shown by their SMILES. A value given as a limit tells only on which side of the number the result lay.

A short description of data set [1]: Selectivity index, ratio of CC50 for mock-infected human MT4 cells to EC50 for HIV-1 3B infected in human MT4 cells. The data set is classed as toxicity, cell-based. The settings on record: mock-infected and infected with HIV-1 3B, read-out: Ratio CC50/EC50. The procedure, abridged:
(§1)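 MT-4 cells resuspended at 6 × 10⁵ cells/ml, infected with HIV-1 IIIB, RES056 or HIV-2 ROD at 100-300 CCID50, or mock-infected; test compounds added from 10× stocks. After 5 days, viability read by MTT at 540 and 690 nm, median OD of two or three wells. EC50 = 50% protection from cytopathicity; CC50 = 50% viability loss in mock-infected cells; SI = CC50/EC50.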

Data set [2] in a line: Selectivity index, ratio of CC50 for mock-infected human MT4 cells to EC50 for HIV-2 ROD infected in human MT4 cells. Format: toxicity, cell-based. Particulars: mock-infected and infected with HIV-2 ROD, read-out: Ratio CC50/EC50. The procedure, abridged:
as §1

Data set [3] is described as follows: Selectivity index, ratio of CC50 for mock-infected human MT4 cells to EC50 for HIV-1 RES056 harboring RT K103N/Y181C double mutant infected in human MT4 cells. Particulars: read-out: Ratio CC50/EC50. Format: toxicity, cell-based. The procedure, abridged:
as §1

Data set [4] concerns Human immunodeficiency virus 1. The data set is described as follows: Antiviral activity against HIV-1 RES056 harboring RT K103N/Y181C double mutant infected in human MT4 cells assessed as protection from viral cytopathicity after 5 days by MTT assay. The data set is classed as functional, organism-based. Particulars: Human immunodeficiency virus 1, RES056, MT4, 120 h. The procedure, abridged: as §1
A general note: Protection from cytopathic effect is a common read-out in antiviral testing.

For data set [5], the system named is Human immunodeficiency virus 2. The data set is described as follows: Antiviral activity against HIV-2 ROD infected in human MT4 cells assessed as protection from viral cytopathicity after 5 days by MTT assay. Format: functional, organism-based. The settings on record: Human immunodeficiency virus 2, ISOLATE ROD, MT4, 120 h. Summed up: (§2)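 MT-4 cells (6 × 10⁵ cells/ml) infected with HIV-1 IIIB or HIV-2 ROD stock at 100-300 CCID₅₀; compounds added as 10× stocks. After 5 days, viability read by MTT reduction at 540 and 690 nm, using median OD of two or three wells. EC₅₀ is the concentration giving 50% protection from viral cytopathicity.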

Data set [6] deals with Human immunodeficiency virus type 1 reverse transcriptase (Human immunodeficiency virus 1, UniProt Q72547). The data set is described as follows: Inhibition of purified recombinant HIV-1 reverse transcriptase after 1 hr using biotin-labeled dUTP by digoxigenin-peroxidase assay. Summed up:
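Kit-based colorimetric ELISA with recombinant wild-type HIV-1 RT, poly(A)·oligo(dT)15 template/primer, dNTPs including digoxigenin- and biotin-labeled dUTP, in lysis buffer ± inhibitor, incubated 1 h at 37 °C. Product captured on streptavidin, detected with anti-DIG-peroxidase and ABTS, absorbance at 405 nm. Several concentrations tested; % inhibition taken relative to the no-inhibitor sample.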

Data set [7] in a line: Cytotoxicity against mock-infected human MT4 cells after 5 days by MTT assay. Format: cell-based. Summed up:
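Mock-infected MT-4 cells (6 × 10⁵ cells/ml) received culture medium in place of virus and were exposed to compounds added as 10× stocks. After 5 days, viability was read by MTT at 540 and 690 nm, using median OD of two or three wells. CC₅₀ is the concentration cutting viability by 50%. '>' marks the highest concentration tested without cytotoxicity.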
On the technique in general: Tetrazolium dyes change colour on reduction, which living cells bring about.

Data set [8] has as its system Human immunodeficiency virus 1. The data set is described as follows: Antiviral activity against HIV-1 3B infected in human MT4 cells assessed as protection from viral cytopathicity after 5 days by MTT assay. The data set is classed as functional, organism-based. The settings on record: Human immunodeficiency virus 1, 3B, MT4, 120 h. Summed up: as §2

As for `Cc1cc(C#N)cc(C)c1Oc1cc(Nc2ccc(C#N)cc2)nc2ncnn12`, the selectivity ratio in data set [1] was 182; in data set [2], less than 1; in data set [3] it was less than 1. Besides, the results for the EC50 in data set [4], in data set [5] and in data set [8] were more than 224 µM, more than 224 µM and 1.2 µM, respectively. For the same compound, the IC50 – broadly, the concentration that gives 50% inhibition – in data set [6] amounted to 0.39 µM. Further, in data set [7], it took 224 µM to reach half-maximal cytotoxicity (CC50 at 120 h).
